High-throughput results deposited in PubChem BioAssay by several laboratories.
HUVEC prolif 384 = blocks proliferation of human endothelial cells; viability, % at 10 µM (by protocol); HUVEC proliferation, CellTiter-Glo luminescence, 72 h; stronger effect = lower value; 1.1% of 86,000 active;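 active = viability at or below 30%; inactive = viability above 30%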
ERa coact inh = ER-alpha (human) coactivator binding inhibition. P03372. TR-FRET ER-alpha LBD / SRC-1 peptide, estradiol-bound. inhibition, % at 25.6 µM. 1.7% of 86,000 active; in the data active = inhibition above about 50%
Target sequence (P03372 whole entry, looked up, the tested form may be a part): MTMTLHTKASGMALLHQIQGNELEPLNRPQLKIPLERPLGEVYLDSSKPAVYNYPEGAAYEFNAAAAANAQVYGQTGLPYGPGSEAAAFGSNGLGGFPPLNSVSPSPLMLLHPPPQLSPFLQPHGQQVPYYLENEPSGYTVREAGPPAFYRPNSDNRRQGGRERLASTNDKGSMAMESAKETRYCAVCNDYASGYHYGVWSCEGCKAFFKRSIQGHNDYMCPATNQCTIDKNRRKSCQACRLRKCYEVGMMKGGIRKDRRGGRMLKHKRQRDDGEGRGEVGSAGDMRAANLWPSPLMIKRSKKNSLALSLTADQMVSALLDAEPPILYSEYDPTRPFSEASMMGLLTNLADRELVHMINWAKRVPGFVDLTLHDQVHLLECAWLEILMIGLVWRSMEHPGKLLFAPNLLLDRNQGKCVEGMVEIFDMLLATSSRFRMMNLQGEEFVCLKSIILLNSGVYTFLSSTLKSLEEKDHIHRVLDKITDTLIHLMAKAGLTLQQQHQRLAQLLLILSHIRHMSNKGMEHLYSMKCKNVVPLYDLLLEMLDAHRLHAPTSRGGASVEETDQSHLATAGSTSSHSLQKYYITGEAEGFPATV
H69AR inhibit = growth inhibitors of human H69AR lung tumor cells; 6% of 85,000 active; H69AR lung tumor viability, ATP luminescence, 72 h; stronger effect = lower value; AID 598; viability, % at 10 µM;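 active = viability at or below 40%; inactive = viability above 40%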;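 also: multidrug resistant small cell line overexpressing MRP-1 efflux transporter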
ERa coact pot = enhances coactivator binding to human estrogen receptor alpha; P03372; 1.3% of 86,000 active; coactivator binding (% of control), % at 25.6 µM; TR-FRET ERalpha-LBD/SRC-Cy5 coactivator binding, 2 h; 100 = basal binding, no effect; AID 639; in the data active = activity above about 200%;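 also: binding measured in presence of low estradiol as agonist stimulus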
ERb coact inh = blocks coactivator binding to human estrogen receptor beta. Q92731. TR-FRET ER-beta LBD / SRC1-Cy5 peptide binding; receptor agonist-loaded with 1 µM estradiol. inhibition, % at 25.6 µM. 1.3% of 86,000 active. AID 633;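 active = compounds whose percent inhibition of the receptor-coactivator binding signal exceeds about 50% in the single-dose screen, limit read from the data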
Fibroblast inh = blocks proliferation of human lung fibroblasts. AID 719. viability, % at 10 µM. LL 47 human lung fibroblast viability, ATP luminescence; stronger effect = lower value. 1.1% of 85,000 active;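 active = viability at or below 50% in the single dose screen; inactive = viability above 50%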;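 also: compound exposure lasted 72 h before the ATP readout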
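Test system: LL 47 human lung fibroblasts / Incubation: 72 h compound exposure at 37 °C after overnight plating / Technique: luminescent ATP detection, CellTiter-Glo / Compound dosing: 0.1% DMSO in all compound wells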
Hits are given with their value; [ ] = remark or other dose. An excerpt weighted towards active compounds, which were near 9.2% of everything screened.

Cc1[nH]n(-c2ccccc2)c(=O)c1Sc1ccc(Cl)cc1 was read as HUVEC prolif 384 inactive, ERa coact inh inactive, H69AR inhibit inactive, ERa coact pot inactive, ERb coact inh 81.2 and Fibroblast inh inactive.
For COc1nc(C)nc(NC(=O)NS(=O)(=O)c2ccc(C)cc2)n1 the results were HUVEC prolif 384 inactive, ERa coact inh inactive, H69AR inhibit inactive, ERa coact pot inactive, ERb coact inh 51[fluorescence artefact?] and Fibroblast inh inactive.
`CCCOc1ccc(Cc2nn3c(=O)/c(=C/c4ccco4)sc3nc2=O)cc1` gave HUVEC prolif 384 inactive, ERa coact inh inactive, H69AR inhibit inactive, ERa coact pot inactive, ERb coact inh inactive and Fibroblast inh inactive.
`CCOc1cc(-c2cc(-c3ccc(N)cc3)nc(N)c2C#N)ccc1O` gave HUVEC prolif 384 inactive, ERa coact inh inactive, H69AR inhibit 3.6, ERa coact pot inactive, ERb coact inh inactive and Fibroblast inh inactive.
COc1ccc(C(=O)COc2ccccc2N2C(=O)C3C4C=CC(C4)C3C2=O)cc1 (configuration not stated) was read as HUVEC prolif 384 inactive, ERa coact inh 51[fluorescence artefact?], H69AR inhibit inactive, ERa coact pot inactive, ERb coact inh inactive and Fibroblast inh inactive.
`C=CCNC(=O)Nc1ccc2oc(C)nc2c1` gave HUVEC prolif 384 inactive, ERa coact inh inactive, H69AR inhibit inactive, ERa coact pot inactive, ERb coact inh 86[fluorescence artefact?] and Fibroblast inh inactive.
Screening CC(NC(=O)c1noc2c1CCCC2)c1ccccc1 (configuration not stated) returned HUVEC prolif 384 inactive, ERa coact inh inactive, H69AR inhibit inactive, ERa coact pot inactive, ERb coact inh inactive and Fibroblast inh inactive.
Screening Cc1ccc(-n2cnc3cc(NCc4cccs4)ccc32)cc1 returned HUVEC prolif 384 inactive, ERa coact inh inactive, H69AR inhibit inactive, ERa coact pot inactive, ERb coact inh inactive and Fibroblast inh inactive.
`ONC=Nc1cccc2nonc12` gave HUVEC prolif 384 inactive, ERa coact inh inactive, H69AR inhibit inactive, ERa coact pot inactive, ERb coact inh inactive and Fibroblast inh inactive.
For Cc1ccc(Nc2nnc(SCC(=O)NCc3ccco3)s2)cc1 the results were HUVEC prolif 384 inactive, ERa coact inh 68, H69AR inhibit inactive, ERa coact pot inactive, ERb coact inh inactive and Fibroblast inh inactive.
CC(NC(=O)c1cc(-c2ccc(Br)cc2)on1)c1ccccc1 (configuration not stated) was read as HUVEC prolif 384 inactive, ERa coact inh inactive, H69AR inhibit 22, ERa coact pot inactive, ERb coact inh inactive and Fibroblast inh inactive.
`COc1ccccc1N1CCN(C(=O)c2ccoc2C)CC1` gave HUVEC prolif 384 inactive, ERa coact inh inactive, H69AR inhibit inactive, ERa coact pot inactive, ERb coact inh inactive and Fibroblast inh inactive.
`Cc1nnc(SCC(=O)N(Cc2ccccc2)C(C)C)n1-c1ccccc1` gave HUVEC prolif 384 inactive, ERa coact inh inactive, H69AR inhibit inactive, ERa coact pot inactive, ERb coact inh inactive and Fibroblast inh inactive.
`O=C(OCC#CCSc1nc2ccccc2o1)c1ccco1` gave HUVEC prolif 384 inactive, ERa coact inh inactive, H69AR inhibit inactive, ERa coact pot inactive, ERb coact inh inactive and Fibroblast inh inactive.
`CCOC(=O)C1CCN(S(=O)(=O)c2cc(Br)cc3c2N(C(C)=O)C(C)C3)CC1` (configuration not stated) gave HUVEC prolif 384 inactive, ERa coact inh inactive, H69AR inhibit inactive, ERa coact pot inactive, ERb coact inh inactive and Fibroblast inh inactive.
`Cc1cc(NC(=O)c2ccc(Cl)cc2)no1` gave HUVEC prolif 384 inactive, ERa coact inh inactive, H69AR inhibit inactive, ERa coact pot inactive, ERb coact inh inactive and Fibroblast inh inactive.
Screening Cc1cc(NCC2CCCO2)n2c(nc3ccccc32)c1C#N (configuration not stated) returned HUVEC prolif 384 inactive, ERa coact inh inactive, H69AR inhibit inactive, ERa coact pot inactive, ERb coact inh inactive and Fibroblast inh inactive.
`COc1ccc(-n2cnnc2SCC(=O)NC2CCS(=O)(=O)C2)cc1` (configuration not stated) gave HUVEC prolif 384 inactive, ERa coact inh inactive, H69AR inhibit inactive, ERa coact pot inactive, ERb coact inh inactive and Fibroblast inh inactive.
Screening Cc1ccc2nc(C3CCN(C(=O)c4ccco4)CC3)[nH]c2c1 returned HUVEC prolif 384 inactive, ERa coact inh inactive, H69AR inhibit inactive, ERa coact pot inactive, ERb coact inh inactive and Fibroblast inh inactive.
For CN1C(=O)C(O)(C2OC(C)(C)CCC2=O)c2ccccc21 (configuration not stated) the results were HUVEC prolif 384 inactive, ERa coact inh inactive, H69AR inhibit inactive, ERa coact pot inactive, ERb coact inh inactive and Fibroblast inh inactive.
O=C(O)CCCC(=O)N1CCN(c2cccc(Cl)c2)CC1 was read as HUVEC prolif 384 inactive, ERa coact inh inactive, H69AR inhibit inactive, ERa coact pot 331[fluorescence artefact?], ERb coact inh inactive and Fibroblast inh inactive.
`C=CCc1ccc(OCC(O)COc2ccc(CC=C)cc2OC)c(OC)c1` gave HUVEC prolif 384 inactive, ERa coact inh inactive, H69AR inhibit 34.6, ERa coact pot inactive, ERb coact inh inactive and Fibroblast inh inactive.
For CCOCCCn1c(=N)c(C(=O)Nc2cc(C)on2)cc2c(=O)n3ccccc3nc21 the results were HUVEC prolif 384 inactive, ERa coact inh inactive, H69AR inhibit inactive, ERa coact pot inactive, ERb coact inh inactive and Fibroblast inh inactive.
`COc1cccc(N(C(C)=O)c2nc(C)cc(C)c2C#N)c1` gave HUVEC prolif 384 inactive, ERa coact inh inactive, H69AR inhibit inactive, ERa coact pot inactive, ERb coact inh 94[fluorescence artefact?] and Fibroblast inh inactive.
For CCn1c2ccccc2c2cc(NC(=O)CSc3nnc(-c4ccc(OC)c(OC)c4)n3N)ccc21 the results were HUVEC prolif 384 inactive, ERa coact inh inactive, H69AR inhibit 22.0, ERa coact pot inactive, ERb coact inh inactive and Fibroblast inh inactive.
O=C(NCc1ccc(F)cc1)c1cnn2ccccc12 was read as HUVEC prolif 384 inactive, ERa coact inh inactive, H69AR inhibit inactive, ERa coact pot inactive, ERb coact inh inactive and Fibroblast inh inactive.
Screening O=C(Nc1ccc(-c2nc3cc(Cl)ccc3o2)cc1)C1CCCO1 (configuration not stated) returned HUVEC prolif 384 inactive, ERa coact inh inactive, H69AR inhibit 33, ERa coact pot inactive, ERb coact inh inactive and Fibroblast inh inactive.
For Cn1nnnc1SCC(=O)NCc1ccco1 the results were HUVEC prolif 384 inactive, ERa coact inh inactive, H69AR inhibit inactive, ERa coact pot inactive, ERb coact inh inactive and Fibroblast inh inactive.
For CCCCCCc1nnc(N)s1 the results were HUVEC prolif 384 inactive, ERa coact inh inactive, H69AR inhibit inactive, ERa coact pot inactive, ERb coact inh inactive and Fibroblast inh inactive.
